According to BindingDB's records for doi:10.1021/np800732n (National Cancer Institute-Frederick, 2010):

Target: Transcription factor Jun (Homo sapiens, UniProt P05412)
Test: Inhibition of TPA-induced AP1 transfected in HEK293 cells assessed as inhibition of […] reporter activity treated 1 hr before TPA stimulation measured after 18 hrs by luciferase reporter gene assay
Procedure, shortened: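 HEK293 cells were grown in DMEM with 10% FBS at 37 °C and 5% CO2. They were transiently transfected with a luciferase reporter (0.1 µg/well); reporters were AP-1 (four TRE consensus copies from GCN4), NF-κB (five responsive-element copies) or SRE. After 24 h, medium went to DMEM with 0.2% FBS. Cells were pretreated 1 h with compound or DMSO, then given TPA 10 ng/mL for 18 h. Firefly luciferase was read from passive-lysis lysates, TPA alone = 100%, in quadruplicate.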

Transcription factor Jun, sequence (P05412 whole entry): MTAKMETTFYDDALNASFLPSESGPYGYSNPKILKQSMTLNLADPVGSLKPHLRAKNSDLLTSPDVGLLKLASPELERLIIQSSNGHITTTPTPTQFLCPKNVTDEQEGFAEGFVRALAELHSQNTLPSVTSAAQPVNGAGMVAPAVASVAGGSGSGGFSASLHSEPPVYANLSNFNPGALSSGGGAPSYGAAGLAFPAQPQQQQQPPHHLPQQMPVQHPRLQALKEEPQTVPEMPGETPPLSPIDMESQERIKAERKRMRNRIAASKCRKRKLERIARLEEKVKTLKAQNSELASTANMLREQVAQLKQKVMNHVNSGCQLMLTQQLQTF

IC50 [nM] | Compound
71 | CC(C)=CC(=O)O[C@@H]1[C@H]2C(C)=C[C@H](O)[C@@H](O)[C@]2(C)[C@H]2[C@]3(O)OC[C@@]24[C@@H]1OC(=O)C[C@H]4[C@@H](C)[C@H]3O [6R-senecionylchaparrin]
32 | CCC(C)C(=O)O[C@H]1C(=O)O[C@@H]2C[C@H]3C(C)CC(=O)C(=O)[C@]3(C)[C@H]3[C@]4(O)OC[C@]32[C@@H]1[C@@H](C)[C@H]4O (stereo partly drawn)

Compound | IC50 [nM]
CC[C@](C)(O)C(=O)O[C@H]1C(=O)O[C@@H]2C[C@H]3C(C)CC(=O)C(=O)[C@]3(C)[C@H]3[C@@]4(O)OC[C@]32[C@@H]1[C@@H](C)[C@H]4O (stereo partly drawn) [NSC-14975] | 40
